{"source": "ChEMBL document CHEMBL4354866", "about": "“TREK Channel Family Activator with a Well-Defined Structure-Activation Relationship for Pain and Neurogenic Inflammation” (J Med Chem, 2020)", "key": {"[1]": {"biological_target": "T1, Potassium channel subfamily K member 2 (Homo sapiens) (UniProt O95069)", "T1 sequence (whole entry)": "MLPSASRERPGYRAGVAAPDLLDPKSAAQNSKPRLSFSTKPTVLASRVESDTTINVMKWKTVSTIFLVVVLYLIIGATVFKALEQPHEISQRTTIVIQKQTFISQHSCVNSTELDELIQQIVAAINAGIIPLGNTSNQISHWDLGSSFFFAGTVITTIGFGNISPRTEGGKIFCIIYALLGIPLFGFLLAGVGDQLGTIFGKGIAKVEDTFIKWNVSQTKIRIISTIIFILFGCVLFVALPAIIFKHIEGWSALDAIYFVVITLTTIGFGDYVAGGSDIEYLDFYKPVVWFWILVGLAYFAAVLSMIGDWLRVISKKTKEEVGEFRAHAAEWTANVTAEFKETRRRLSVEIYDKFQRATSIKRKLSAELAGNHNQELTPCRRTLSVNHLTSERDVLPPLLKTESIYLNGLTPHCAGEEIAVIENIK", "assay": "Activation of recombinant human TREK1 expressed in HEK293T cells assessed as change in probability of open channel by inside-out patch electrophysiological analysis", "type": "cell-based", "in_short": "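Inside-out patches from HEK-293T cells expressing human TREK-1 (pEGFP-N1), 10 μM compound. Conductance taken as first open-state amplitude over voltage at -60 or +60 mV.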"}, "Mus musculus [2]": {"system": "Mus musculus", "assay": "Analgesic activity in mouse model of spared nerve injury assessed as reduction in number of hind paw lifting at 5 mg/kg, ip incubated for 30 mins measured within 5 mins by spontaneous pain test", "type": "functional, organism-based", "in_short": "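SNI mice, day 7, acclimated 3 days on a wire-mesh floor. Compound 5 mg/kg i.p. Starting 30 min after injection, mice were videotaped for 5 min and left hindpaw flinches counted blind; n = 7.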"}, "Mus musculus [3]": {"system": "Mus musculus", "assay": "Analgesic activity in cerulein-induced mouse model of acute pancreatitis assessed as reduction in pancreatic inflammatory infiltration at 10 mg/kg, ip administered at 2 hrs interval for 10 hrs starting from post-first cerulein challenge and measured 12 hrs post-first cerulein challenge by H and E staining based histopathological analysis", "type": "functional, organism-based", "in_short": "(§1)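 Cerulein pancreatitis: 7 hourly i.p. injections of 50 µg/kg; 10 mg/kg compound i.p. at 2, 4, 6, 8 and 10 h. Mice killed at 12 h and pancreas harvested for MPO activity and H&E histology. Ten random fields per slide scored blind by two observers for edema, inflammatory infiltration and acinar necrosis; n = 6.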"}, "Mus musculus [4]": {"system": "Mus musculus", "assay": "Analgesic activity in ip dosed mouse assessed as increase in tail flick latency time measured up to 120 mins at 52 degC by tail immersion test", "type": "functional, organism-based", "in_short": "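Male BALB/c or C57BL/6 mice, 6–8 weeks, acclimated in a holder 15 min/day for 3 days. Distal 3 cm of tail immersed at 5, 20, 40, 46 or 52 °C; flick latency recorded, cut-off 15 s. Compound i.p. in 5% DMSO/5% Tween 80/90% saline (1.25–10 mg/kg at 52 °C; 5 mg/kg across temperatures).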"}, "Mus musculus [5]": {"system": "Mus musculus", "assay": "Analgesic activity in cerulein-induced mouse model of acute pancreatitis assessed as reduction in myeloperoxidase activity at 10 mg/kg, ip administered at 2 hrs interval for 10 hrs starting from post-first cerulein challenge and measured 12 hrs post-first cerulein challenge", "type": "functional, organism-based", "in_short": "as §1"}, "[6]": {"biological_target": "Potassium channel subfamily K member 2 (Homo sapiens, UniProt O95069, G275C)", "sequence (O95069 whole entry G275C)": "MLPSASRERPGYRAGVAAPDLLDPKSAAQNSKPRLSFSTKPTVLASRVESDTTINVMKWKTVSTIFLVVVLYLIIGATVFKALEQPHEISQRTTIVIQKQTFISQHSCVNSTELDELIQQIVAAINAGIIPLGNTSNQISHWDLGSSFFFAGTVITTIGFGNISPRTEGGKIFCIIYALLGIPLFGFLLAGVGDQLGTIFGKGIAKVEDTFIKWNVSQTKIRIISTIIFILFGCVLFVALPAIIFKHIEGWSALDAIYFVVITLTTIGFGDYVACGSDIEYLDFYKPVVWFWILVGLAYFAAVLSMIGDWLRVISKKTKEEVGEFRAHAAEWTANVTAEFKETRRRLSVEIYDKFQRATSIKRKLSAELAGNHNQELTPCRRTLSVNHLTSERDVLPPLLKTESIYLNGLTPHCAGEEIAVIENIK", "assay": "Activation of recombinant human TREK1 G275C mutant expressed in HEK293T cells assessed as increase in K+ current amplitude in presence of MTSET by whole cell voltage clamp electrophysiological analysis", "type": "cell-based", "in_short": "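Human TREK-1 G275C expressed in HEK-293T, whole-cell ramp recordings. Tested with or without MTSET, 1 mM final, diluted from 0.5 M DMSO stock within 120 s of application. Concentration–response curves for EC50, n = 5–19; 10 μM single-point comparison by one-way ANOVA with Tukey test.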"}, "[7]": {"biological_target": "T2, TREK-2 two-pore-domain K+ channel (Mus musculus, UniProt Q3LS20)", "T2 sequence (Q3LS20 whole entry)": "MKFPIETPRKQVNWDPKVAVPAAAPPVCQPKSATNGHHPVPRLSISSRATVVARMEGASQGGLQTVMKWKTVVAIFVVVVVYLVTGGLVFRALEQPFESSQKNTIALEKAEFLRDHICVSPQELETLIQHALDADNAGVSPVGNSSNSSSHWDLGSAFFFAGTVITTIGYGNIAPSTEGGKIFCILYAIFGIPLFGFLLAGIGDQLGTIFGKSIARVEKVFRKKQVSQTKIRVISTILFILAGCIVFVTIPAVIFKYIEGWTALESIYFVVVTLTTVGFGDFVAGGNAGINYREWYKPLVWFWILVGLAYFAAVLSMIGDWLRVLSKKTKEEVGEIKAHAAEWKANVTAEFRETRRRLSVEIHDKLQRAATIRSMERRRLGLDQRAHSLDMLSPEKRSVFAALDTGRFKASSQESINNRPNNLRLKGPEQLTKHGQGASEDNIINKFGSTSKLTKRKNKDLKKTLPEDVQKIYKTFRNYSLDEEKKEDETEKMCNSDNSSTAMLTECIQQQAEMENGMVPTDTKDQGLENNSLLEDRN", "assay": "Activation of recombinant mouse TREK2 expressed in HEK293T cells assessed as increase in K+ current amplitude by whole cell voltage clamp electrophysiological analysis", "type": "cell-based", "in_short": "(§2)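 Transiently transfected HEK-293T cells, whole-cell voltage clamp. Held at -60 mV, 500-ms ramp -120 to +60 mV. Pipette (mM) 140 KCl, 5 EGTA, 10 HEPES, pH 7.4; external 145 NaCl, 4 KCl, pH 7.3. Compound diluted from 10 mM DMSO stock and applied extracellularly. Current increase over control fitted to concentration–response curves for EC50.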"}, "[8]": {"biological_target": "Potassium channel subfamily K member 3 (Homo sapiens) (UniProt O14649)", "sequence (O14649 whole entry, looked up)": "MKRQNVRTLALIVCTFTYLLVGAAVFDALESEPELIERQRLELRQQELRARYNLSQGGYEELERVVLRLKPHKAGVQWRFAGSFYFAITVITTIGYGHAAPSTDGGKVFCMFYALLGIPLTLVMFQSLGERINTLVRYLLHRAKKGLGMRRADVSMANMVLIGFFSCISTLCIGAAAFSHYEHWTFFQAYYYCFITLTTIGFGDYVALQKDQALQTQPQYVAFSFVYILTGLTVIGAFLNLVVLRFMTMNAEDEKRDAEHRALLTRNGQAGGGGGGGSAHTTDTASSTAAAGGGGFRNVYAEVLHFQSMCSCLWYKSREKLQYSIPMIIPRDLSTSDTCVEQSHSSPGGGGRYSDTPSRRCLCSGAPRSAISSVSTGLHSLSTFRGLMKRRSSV", "assay": "Activation of recombinant human TASK1 expressed in HEK293T cells assessed as increase in K+ current amplitude at 10 uM by whole cell voltage clamp electrophysiological analysis", "type": "cell-based", "in_short": "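HEK-293T cells transiently transfected with the human K2P channel. Whole-cell clamp at -60 mV, 500-ms ramp -120 to +60 mV. Pipette 140 KCl (pH 7.4), external 145 NaCl/4 KCl (pH 7.3). Compound 10 μM, diluted from 10 mM DMSO stock into external solution.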"}, "[9]": {"biological_target": "Potassium channel subfamily K member 2 (Homo sapiens, UniProt O95069, W290A)", "sequence (O95069 whole entry W290A)": "as the sequence (O95069 whole entry G275C) above, with C275G, W290A counted along it", "assay": "Activation of recombinant human TREK1 W290A mutant expressed in HEK293T cells assessed as increase in K+ current amplitude by whole cell voltage clamp electrophysiological analysis", "type": "cell-based", "in_short": "as §2"}, "[10]": {"biological_target": "T1, Potassium channel subfamily K member 2 (Homo sapiens)", "assay": "Activation of recombinant human TREK1 expressed in HEK293T cells assessed as increase in K+ current amplitude measured after compound washout by whole cell voltage clamp electrophysiological analysis", "type": "cell-based", "in_short": "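HEK-293T cells expressing human TREK-1, whole-cell clamp. Current recorded during extracellular compound application and again after washout.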"}, "[11]": {"biological_target": "Potassium channel subfamily K member 2 (Homo sapiens, UniProt O95069, T156A)", "sequence (O95069 whole entry T156A)": "as the sequence (O95069 whole entry G275C) above, with T156A, C275G counted along it", "assay": "Activation of recombinant human TREK1 T156A mutant expressed in HEK293T cells assessed as increase in K+ current amplitude by whole cell voltage clamp electrophysiological analysis", "type": "cell-based", "in_short": "as §2"}}, "note": "The source made the active and inactive calls."}
{"smiles": "Cc1ccc2nc(-c3ccc(NC(=O)[C@@H]4CC[C@H](C(=O)O)C4)cc3)sc2c1", "values": [{"measurement": "Activity", "setting": "[1]", "value": "inactive"}, {"measurement": "Activity", "setting": "Mus musculus [2]", "value": "Active"}, {"measurement": "Activity", "setting": "Mus musculus [3]", "value": "Active"}, {"measurement": "Activity", "setting": "Mus musculus [4]", "value": "Dose-dependent effect"}, {"measurement": "Activity", "setting": "Mus musculus [5]", "value": "Active"}, {"measurement": "EC50", "setting": "[6]", "value": 18.4, "unit": "µM"}, {"measurement": "EC50", "setting": "[7]", "value": 11.3, "unit": "µM"}, {"measurement": "Activity", "setting": "[8]", "value": "Active"}, {"measurement": "EC50", "setting": "[9]", "value": 3.91, "unit": "µM"}, {"measurement": "Activity", "setting": "[10]", "value": "inactive"}, {"measurement": "EC50", "setting": "[11]", "value": 7.57, "unit": "µM"}]}
